Source: PubChem (The Scripps Research Institute Molecular Screening Center)
MC4R antag cAMP: MC4R antagonists of cAMP signaling, primary screen, cell-based, TR-FRET, antagonist arm of biased-ligand search | Melanocortin receptor 4 (Homo sapiens), P32245 | MC4R-expressing cells, MTII-stimulated cAMP, LANCE TR-FRET | inhibition, % at 6.5 µM | hit rate 0.48% among 360,000;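 active = inhibition above its plate's cutoff, the mean of tested wells on that plate plus 3 SD, cut at about 29% in these data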;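 note: 0% = Melanotan II alone and 100% = Melanotan II plus saturating MCL0020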
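Assay system: U2OS cells stably expressing human melanocortin 4 receptor (MC4R) / Dosing: 6.5 µM / Timing: compound 30 min, challenge 1 h, detection 1 h / Measured by: Eu-cAMP/anti-cAMP TR-FRET, emission 671 nm / Replicates: singlicate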
MC4R barr agon: MC4R agonists recruiting beta-arrestin, primary screen, cell-based, luminescence, agonist arm of biased-ligand search. Melanocortin receptor 4 (Homo sapiens), P32245. U2OS MC4R beta-arrestin complementation; percent of melanotan II response, DMSO zero. activation, % at 8.9 µM. hit rate 0.98% among 360,000;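 active = activation above a per-plate cutoff, the mean activation of sample wells on that plate plus 3 SD, cut at about 8% in these data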
TLR4 MyD88 comp: inhibitors of TLR4-MyD88 association in cells, primary screen, cell-based, HeLa CL3-4, BLA complementation, FRET ratio; Toll-like receptor 4 (Homo sapiens) + Myeloid differentiation primary response protein …; HeLa CL3-4 TLR4/MyD88 BLA complementation; inhibition, % at 8.4 µM; hit rate 0.18% among 200,000; in the data active = inhibition above about 25%;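 note: 0% = vehicle and 100% = reference inhibitor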
TLR9-MyD88 block: inhibitors of TLR9-MyD88 association in cells, primary screen, cell-based, CHO, BLA complementation, fluorescence | CCF4 FRET ratio | inhibition, % at 4.98 µM | hit rate 0.21% among 340,000 | AID 504734, 2011;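 active = inhibition above the mean over all tested compounds plus 3 SD, cut at about 21% in these data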;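 note: 0% = DMSO only wells and 100% = clavulanate BLA inhibitor control wells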
NOD2-RIPK2 inh: NOD2-RIPK2 binding disruptors in cells, primary screen, fluorescence, CHO cells, BLA complementation. CCF4 ratio. Receptor-interacting serine/threonine-protein kinase 2 (Homo sapiens), O43353. hit rate 0.38% among 360,000. inhibition, % at 4.98 µM; in the data active = inhibition above about 21%;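 note: 0% = vehicle only and 100% = reference blocker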
* marks the source's active call; other numbers are inactive results; . = no result given. Most compounds without a hit are left out; they make up all but 1.8% or so of the library.

SMILES	MC4R antag cAMP	MC4R barr agon	TLR4 MyD88 comp	TLR9-MyD88 block	NOD2-RIPK2 inh
CCN(CC)c1ccc(/C=N/NC(=O)c2cccc(S(=O)(=O)Nc3ccccc3OC)c2)c(O)c1	4	-3	7	21*	21*
CC(CCc1ccccc1)NC(=O)c1ccc(NC(=O)c2ccccc2)cc1 (centres undefined)	-5	0	-4	4	-2
CC1N(C)c2cc(NC(=O)c3cccs3)c(P(=O)(Nc3ccc([N+](=O)[O-])cc3)N3CCOCC3)cc2C1(C)C (centres undefined)	9	-3	-13	3	1
Cc1[nH]c2ccccc2c1C(=O)C(=O)Nc1ccc2c(c1)OCO2	-5	-3	.	2	10
Cc1cccc(C(=O)Nc2nnc(SCC(=O)Nc3ccc4c(c3)oc3ccccc34)s2)c1	1	9.4*	0	-1	-7
COc1cc(/C=C2/C(=N)N3C=CSC3=NC2=O)ccc1OCCCOc1c(C)cccc1C	2	8.4*	3	-4	-7
COc1cc(-c2nc(-c3ccccc3)c(-c3cccs3)[nH]2)cc(OC)c1OC	17	-1	7	-8	-2
CCOC(=O)CSc1nc(N)c(C#N)c(-c2cccs2)c1C#N	4	-1	4	-3	-3
Cc1[nH]nc2nc(SCC(=O)NCCC3=CCCCC3)n(-c3ccc(Br)cc3)c(=N)c12	18	49*	.	7	2
CCCc1cnc(NCCNCC(O)COc2ccc(Cl)c(Cl)c2)nc1 (centres undefined)	7	8.4*	.	-1	-1
Cc1cc(S(=O)(=O)Nc2ccc3ccccc3c2)c(C)s1	-6	8.8*	-4	1	6
O=C(c1ccoc1)N1CCN(c2cc(-c3ccccc3)nc3cc(-c4ccccc4)nn23)CC1	17	1	.	3	-4
COc1ccc(OCc2nnc(NC(=O)Nc3ccccc3F)s2)cc1	14	8.3*	.	1	-1
CCOC(=O)c1cc(-c2csc(Nc3c(C)cc(C)cc3C)n2)on1	23	2	.	3	-8
COc1ccc(NC(=O)CSc2nc3n[nH]c(C)c3c(=N)n2-c2ccc(Cl)c(C)c2)cc1OC	17	25*	.	6	2
Cc1ccc(S(=O)(=O)CC(=O)N2CCN(c3cccc(C(F)(F)F)c3)CC2)cc1	13	-2	.	5	-6
COc1ccc(OC)c(Nc2nc(N)nc(CCl)n2)c1	10	9.2*	.	2	-8
Cc1cc(-n2c(SCC(=O)NCCC3=CCCCC3)nc3n[nH]c(C)c3c2=N)ccc1Cl	10	15*	.	1	-9
CN1CCN/C1=C(/C(Cl)=C(Cl)Cl)[N+](=O)[O-]	36*	-3	-1	-15	-7
FC(F)(F)c1cccc(NC(=S)N2CCN(c3cccc(C(F)(F)F)c3)CC2)c1	2	9.2*	9	-10	13
Cc1cccc(N2CCN(C(=O)Cn3sc4nc(C)cc(C)c4c3=O)CC2C)c1 (centres undefined)	3	1	-6	16	23*
CCOc1ccc(Nc2nc(N)nc(CCl)n2)cc1	11	12*	.	-7	-5
O=C(C=Cc1ccc2c(c1)OCO2)OCC=Cc1ccc2c(c1)OCO2	0	0	.	8	3
Cc1ccccc1NC(=O)Nc1cccs1	4	1	7	0	0
COC(=O)/C=C/CC(C)OS(N)(=O)=O (centres undefined)	12	-1	.	1	4
SMILES	MC4R antag cAMP	MC4R barr agon	TLR4 MyD88 comp	TLR9-MyD88 block	NOD2-RIPK2 inh
COC(=O)c1ccc(NC(=O)CSc2nc3cccnc3n2C)cc1	0	1	3	3	3
O=C(COc1cccc(Cl)c1)N/N=C\c1cc2ccccc2nc1Cl	5	9.0*	-25	-2	-8
N#Cc1nc(-c2ccc(Cl)cc2)oc1NCc1cccc2c1OCO2	2	8.5*	2	0	3
CN(CC(=O)NCCc1ccc(S(N)(=O)=O)cc1)S(=O)(=O)c1cccc2nsnc12	0	-1	.	6	-6
CCc1nc2ccc(C(=O)NC3CCN(Cc4ccccc4)CC3)cn2c1N(CC)Cc1cccc(Br)c1	18	2	.	.	-2
COc1ccc(-c2csc(C(C)(O)c3ccc(F)c(F)c3)n2)cn1 (centres undefined)	3	1	.	.	-2
COC(=O)C1=C(C)N(Cc2ccccc2)C(=NCc2ccccc2)N[C@H]1c1cccc(C(F)(F)F)c1	3	16*	.	-1	14
COc1ccccc1-c1nc(S(=O)(=O)c2ccccc2)c(N2CCCCC2)o1	32*	-1	.	-5	-3
CC1=C(C(=O)OC2CCCCC2)C(c2ccccc2Br)NC(=O)N1 (centres undefined)	8	8.2*	.	-15	-4
CCCCCn1c(=O)c(C(=O)c2ccccc2)nc2ccccc21	-3	-1	4	-14	-6
CC(C)CCN1C(=O)c2ccc(C(=O)Nc3c[nH]c(=O)[nH]c3=O)cc2C1=O	-5	0	-6	4	2
CCC(=O)Nc1ccc(Cl)c(NC(=S)NC(=O)c2cc3ccccc3o2)c1	-7	8.2*	-4	3	-5
COc1ccc(C(C)(C)C)cc1NC(=O)CN1C(=O)C(=O)N(Cc2ccco2)C1=O	5	0	.	1	-2
COc1cc(/C=C2/C(=N)N3C=CSC3=NC2=O)ccc1OCCOc1ccc(NC(C)=O)cc1	7	1	-3	-10	3
COc1cc(Cl)ccc1OCc1cc(C(=O)N(C)CC2CCCCO2)no1 (centres undefined)	-1	-3	.	-8	-3
COc1ccccc1C(=O)N/N=C(\C)CC(=O)Nc1ccccc1NC(C)=O	-6	-1	.	-2	-10
Clc1ccc2nc(C3CCCCC3)c(CC3CCCCC3)n2c1	.	.	.	.	-1
CCOC(=O)CSc1c(-c2cccs2)[nH]c2ccccc12	2	8.6*	-7	0	3
CC#CC(=O)N1CCC(n2nccc2NC(=O)CCc2ccccc2)CC1	-1	0	.	-1	-7
O=C(Nc1ccc(Cl)c([N+](=O)[O-])c1)c1ccc(NCCCN2CCOCC2)c([N+](=O)[O-])c1	5	20*	1	-9	7
Cc1cccc(NC(=O)CCSc2ccccc2)c1C	8	8.7*	4	-1	3
O=C(Nc1ccccc1O)C(c1ccccc1)c1ccccc1	-1	1	.	9	-1
CCOc1cc(S(=O)(=O)Nc2ccc(CC)cc2)ccc1Cl	2	9.4*	5	0	12
